pIC50: −log10 of the molar value. Calls of active or inactive are those of the source.
Columns and labels:
Trypanosoma cruzi [1] = assay: Trypanosomicidal activity against Trypanosoma cruzi SN3 anexic amastigote after 48 hrs by hemocytometric analysis; format: functional, organism-based; conditions: SN3, 48 h
In short: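 Axenic amastigotes obtained from epimastigotes after 3 days in supplemented M199 (10% FCS, pH 5.4, 37 °C).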

Trypanosoma cruzi [2] = assay: Trypanosomicidal activity against Trypanosoma cruzi SN3 amastigote infected in Vero cells after 72 hrs by Giemsa staining method; format: functional, organism-based
In short: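 Vero cells seeded at 1 × 10^4/well on coverslips, grown 2 days, infected with metacyclic forms (10:1) for 24 h, washed, then treated at 1–100 μM for 72 h in RPMI/10% FBS. Amastigote reduction scored on methanol-fixed Giemsa-stained slides; four determinations; IC50.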

Trypanosoma cruzi [3] = assay: Trypanosomicidal activity against Trypanosoma cruzi infected in Vero cells assessed as reduction in rate of infection after 10 days by Giemsa staining method; format: functional; design: scale not given: the % may be the effect or the level left
In short: (§1)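 Vero cells infected with metacyclic forms (10:1); compounds at IC25 added at infection for 12 h at 37 °C, then washed out and cultures grown 10 days with medium renewed every 48 h. Infected cells and amastigotes per cell counted in >100 host cells on Giemsa-stained slides; trypomastigotes in medium counted; mean of four determinations.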

Trypanosoma cruzi [4] = assay: Trypanosomicidal activity against Trypanosoma cruzi infected in Vero cells assessed as reduction in amastigotes per infected Vero cells after 6 days by Giemsa staining method; format: functional; design: scale not given: the % may be the effect or the level left
Trypanosoma cruzi [5] = assay: Trypanosomicidal activity against Trypanosoma cruzi infected in Vero cells assessed as reduction in trypomastigotes in culture medium after 10 days by Giemsa staining method; format: functional; design: scale not given: the % may be the effect or the level left; in short: as §1
Mus musculus [6] = assay: Toxicity in BALB/c mouse liver infected with Trypanosoma cruzi assessed as granulomas with limphocitic infiltration at 5 mg/kg, ip after 120 days postinfection by Histopathological analysis; format: organism-based; design: dose 5 mg/kg, route intraperitoneal; conditions: in vivo, 2880 h
In short: (§2)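 Livers removed at 120 days postinfection, fixed in 10% buffered formalin, paraffin-embedded, 4–5 μm sections stained with H&E and Masson's trichrome. Blinded scoring of at least 30 fields per slide, 0 (none) to 5 (severe).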

Mus musculus [7] = assay: Toxicity in BALB/c mouse liver infected with Trypanosoma cruzi assessed as delocalized hepatic destruction at 5 mg/kg, ip after 120 days postinfection by Histopathological analysis; format: organism-based; design: dose 5 mg/kg, route intraperitoneal; conditions: in vivo, 2880 h; in short: as §2
Mus musculus [8] = assay: Toxicity in BALB/c mouse liver infected with Trypanosoma cruzi assessed as blood vessels with thickened walls at 5 mg/kg, ip after 120 days postinfection by Histopathological analysis; format: organism-based, Blood vessel; design: dose 5 mg/kg, route intraperitoneal; conditions: in vivo, 2880 h; in short: as §2
Mus musculus [9] = assay: Toxicity in BALB/c mouse liver infected with Trypanosoma cruzi assessed as lymphocytic infiltrations in portal tracts at 5 mg/kg, ip after 120 days postinfection Histopathological analysis; format: organism-based; design: dose 5 mg/kg, route intraperitoneal; conditions: in vivo, 2880 h; in short: as §2
Mus musculus [10] = assay: Toxicity in BALB/c mouse liver infected with Trypanosoma cruzi assessed as intestinal hemorrhage at 5 mg/kg, ip after 120 days postinfection by Histopathological analysis; format: organism-based; design: dose 5 mg/kg, route intraperitoneal; conditions: in vivo, 2880 h; in short: as §2
Mus musculus [11] = assay: Toxicity in BALB/c mouse liver infected with Trypanosoma cruzi assessed as hepatic destruction in portal tracts at 5 mg/kg, ip after 120 days postinfection by Histopathological analysis; format: organism-based; design: dose 5 mg/kg, route intraperitoneal; conditions: in vivo, 2880 h; in short: as §2
Mus musculus [12] = assay: Toxicity in BALB/c mouse liver infected with Trypanosoma cruzi assessed as necrotic cells in portal tracts at 5 mg/kg, ip after 120 days postinfection by Histopathological analysis; format: organism-based; design: dose 5 mg/kg, route intraperitoneal; conditions: in vivo, 2880 h; in short: as §2
Trypanosoma cruzi [13] = assay: Antitrypanosomal activity against Trypanosoma cruzi infected in BALB/c mouse assessed as reduction in parasitemia at 1 mg/kg, ip dosed for 5 days measured on day 30 post infection; format: functional; design: scale not given: the % may be the effect or the level left; conditions: route intraperitoneal
In short: (§3)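 Female BALB/c mice infected with trypomastigotes, dosed ip at 1 mg/kg/day on days 5–10 postinfection; vehicle controls. Mandibular vein blood (5 μL) diluted in citrate/lysis buffer pH 7.2; parasites counted under immersion objective every 2 days from day 5 to 30, as parasites/mL.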

Trypanosoma cruzi [14] = assay: Antitrypanosomal activity against Trypanosoma cruzi infected in BALB/c mouse assessed as reduction in anti-organism antibody at 1 mg/kg, ip dosed for 5 days measured on day 40 to 120 post infection; format: functional, organism-based; design: dose 1 mg/kg
In short: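 Infected female BALB/c mice given 1 mg/kg/day ip for 5 days. Serum (1:50 in PBS) on days 40 and 120 tested by ELISA against excreted epimastigote Fe-SOD antigen; absorbance 490 nm, cutoff = negative-control mean + 3 SD; change is day-120 minus day-40 absorbance.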

Trypanosoma cruzi [15] = assay: Trypanosomicidal activity against Trypanosoma cruzi epimastigotes assessed as inhibition of acetate metabolite excretion after 96 hrs by NMR analysis; format: functional
In short: (§4)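 Epimastigotes (5 × 10^5 cells/mL) exposed to IC25 of compound for 96 h at 28 °C; supernatant after centrifugation analysed by 1H NMR with DSS reference, compared against untreated cultures.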

Trypanosoma cruzi [16] = assay: Antitrypanosomal activity against Trypanosoma cruzi infected in BALB/c mouse assessed as survival rate at 1 mg/kg, ip dosed for 5 days; format: functional; conditions: 120 h, route intraperitoneal
In short: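 Female BALB/c mice were infected with trypomastigotes of T. cruzi SN3 strain (Colombian R. prolixus isolate). Dosing was ip at 1 mg/kg/day for 5 consecutive days, on days 5–10 postinfection. Controls were infected mice given vehicle only, plus uninfected groups. Mortality was followed over the acute phase (first 30 days) and the chronic phase (days 40–120 postinfection).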

Trypanosoma cruzi [17] = assay: Trypanosomicidal activity against Trypanosoma cruzi SN3 epimastigote after 72 hrs by hemocytometric analysis; format: functional, organism-based; conditions: SN3, 72 h
In short: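 Exponential-phase SN3 epimastigotes (Grace's medium, 10% FBS, 28 °C) seeded at 5 × 10^4 parasites/well with compounds dissolved in MTL at 1, 10, 25, 50, 100 μM.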

Vero = assay: Cytotoxicity against African green monkey Vero cells assessed as cell viability after 72 hrs by flow cytometric analysis; format: cell-based; conditions: Chlorocebus sabaeus
In short: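 Vero cells grown in RPMI with 10% inactivated FBS at 37 °C, 5% CO2, seeded at 1 × 10^5 cells/mL, grown 2 days, then exposed to 1–100 μM compound for 72 h. Viability measured by flow cytometry; IC50 by linear regression.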

[18] = Selectivity index, ratio of IC50 for Vero cells to IC50 for Trypanosoma cruzi epimastigote; format: toxicity, cell-based; conditions: monkey, Vero cells versus Trypanosoma cruzi epimastigotes; read-out: Ratio IC50
[19] = Selectivity index, ratio of IC50 for Vero cells to IC50 for Trypanosoma cruzi anexic amastigote; format: toxicity, cell-based; conditions: monkey, Vero cells versus Trypanosoma cruzi axenic amastigotes; read-out: Ratio IC50
[20] = Selectivity index, ratio of IC50 for Vero cells to IC50 for Trypanosoma cruzi intracellular amastigote infected in Vero cells; format: toxicity, cell-based; conditions: monkey; read-out: Ratio IC50
[21] = Inhibition of Trypanosoma cruzi epimastigotes Fe-SOD by NBT reduction assay
In short: (§5)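 Enzyme from epimastigotes grown without FBS (excreted Fe-SOD), sonicated in STE buffer pH 7.8, centrifuged, supernatant protein by Bradford; human erythrocyte CuZn-SOD for comparison. NBT reduction by superoxide (Beyer–Fridovich): methionine, NBT, Triton X-100, riboflavin, homogenate plus compound; A560 read before and after 10 min UV illumination with stirring. Five separate determinations; Newman–Keuls test against control.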

Trypanosoma cruzi [22] = assay: Inhibition of Trypanosoma cruzi epimastigotes Fe-SOD at 50 ug/ml by NBT reduction assay; in short: as §5
[23] = molecular target: Superoxide dismutase [Cu-Zn], SOD1 (Homo sapiens) (UniProt P00441); assay: Activity of human erythrocyte Cu-Zn SOD by NBT reduction assay
Superoxide dismutase [Cu-Zn], SOD1 (Homo sapiens), sequence (P00441 whole entry, looked up): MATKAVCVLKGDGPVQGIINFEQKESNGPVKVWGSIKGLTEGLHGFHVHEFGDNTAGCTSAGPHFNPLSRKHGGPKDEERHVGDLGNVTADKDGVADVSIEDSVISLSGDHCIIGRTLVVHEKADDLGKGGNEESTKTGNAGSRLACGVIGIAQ

Trypanosoma cruzi [24] = assay: Trypanosomicidal activity against Trypanosoma cruzi epimastigotes assessed as intense vacuolization of protozoan cells by TEM analysis; format: functional, organism-based
Trypanosoma cruzi [25] = assay: Trypanosomicidal activity against Trypanosoma cruzi epimastigotes assessed as very electron dense protozoan cells by TEM analysis; format: functional, organism-based
Trypanosoma cruzi [26] = assay: Trypanosomicidal activity against Trypanosoma cruzi epimastigotes assessed as distorted shape of protozoan cells by TEM analysis; format: functional, organism-based
Trypanosoma cruzi [27] = assay: Inhibition of Trypanosoma cruzi epimastigotes Fe-SOD at 25 ug/ml by NBT reduction assay; in short: as §5
Trypanosoma cruzi [28] = assay: Antitrypanosomal activity against Trypanosoma cruzi infected in BALB/c mouse assessed as reduction in trypomastigotes at 1 mg/kg, ip dosed for 5 days measured on day 14 post infection; format: functional, organism-based; design: dose 1 mg/kg; in short: as §3
Trypanosoma cruzi [29] = assay: Trypanosomicidal activity against Trypanosoma cruzi epimastigotes assessed as inhibition of succinate metabolite excretion after 96 hrs by NMR analysis; format: functional; in short: as §4
Trypanosoma cruzi [30] = assay: Trypanosomicidal activity against Trypanosoma cruzi epimastigotes assessed as reservosomes in cytoplasm by TEM analysis; format: functional, organism-based
Trypanosoma cruzi [31] = assay: Trypanosomicidal activity against Trypanosoma cruzi epimastigotes assessed as altered nucleus by TEM analysis; format: functional, organism-based
Trypanosoma cruzi [32] = assay: Inhibition of Trypanosoma cruzi epimastigotes Fe-SOD at 10 ug/ml by NBT reduction assay; in short: as §5
Trypanosoma cruzi [33] = assay: Trypanosomicidal activity against Trypanosoma cruzi epimastigotes assessed as inhibition of L-lactate metabolite excretion after 96 hrs by NMR analysis; format: functional; in short: as §4
[34] = Selectivity ratio of IC50 for Trypanosoma cruzi epimastigotes Fe-SOD to IC50 for human erythrocyte Cu-Zn SOD

Structure (SMILES) | pIC50 (Trypanosoma cruzi [1]) | pIC50 (Trypanosoma cruzi [2]) | Activity (Trypanosoma cruzi [3]) | Activity (Trypanosoma cruzi [4]) | Activity (Trypanosoma cruzi [5]) | Activity (Mus musculus [6]) | Activity (Mus musculus [7]) | Activity (Mus musculus [8]) | Activity (Mus musculus [9]) | Activity (Mus musculus [10]) | Activity (Mus musculus [11]) | Activity (Mus musculus [12]) | Activity (Trypanosoma cruzi [13]) | inhibition (INH) (Trypanosoma cruzi [15]) | pIC50 (Trypanosoma cruzi [17]) | pIC50 (Vero) | selectivity ratio [18] | selectivity ratio [19] | selectivity ratio [20] | pIC50 [21] | further results
O=C(Cn1ccnc1[N+](=O)[O-])NCc1ccccc1 [BENZNIDAZOLE] | 4.72 | 4.63 | 23% | 13% | 46% | Toxic | Toxic | Non-toxic | Non-toxic | Toxic | Toxic | Toxic | 26% | -6% |  |  |  |  |  |  | Activity (Trypanosoma cruzi [14]): Active; survival at 1 mg/kg (Trypanosoma cruzi [16]): 80%
CCCCCCCCN1CCNCc2cc([nH]n2)CNCCN(CCCCCCCC)CCNCc2cc(n[nH]2)CNCC1 | 4.68 | 4.74 |  |  |  |  |  |  |  |  |  |  |  |  | 4.33 | 4.67 | 0.5 | 1 | 1.1 | 4.35 | inhibition (Trypanosoma cruzi [22]): 65%; Activity [23]: 23.4 U/mg
Cl.c1ccc(Cn2nc3cc2CNCCNCCNCc2cc(n(Cc4ccccc4)n2)CNCCNCCNC3)cc1 | 5.00 | 4.86 | >50% | 26% | 34% | Toxic | Non-toxic | Toxic | Toxic | Toxic | Non-toxic | Non-toxic | 16% | 23% | 4.78 | 3.71 | 11.8 | 19.5 | 14.2 | 4.54 | Activity (Trypanosoma cruzi [24]): Active; Activity (Trypanosoma cruzi [25]): Active; Activity (Trypanosoma cruzi [26]): Active; inhibition (Trypanosoma cruzi [22]): 98%; inhibition (Trypanosoma cruzi [27]): 70%; Activity (Trypanosoma cruzi [28]): Active; inhibition (INH) (Trypanosoma cruzi [29]): 19%; Activity [23]: 23.4 U/mg
Cl.c1c2n[nH]c1CNCCN1CCNCc3cc(n[nH]3)CNCCN(CCNC2)CCNCc2cc([nH]n2)CNCC1 | 5.14 | 5.21 | 74% | 50% | 70% | Non-toxic | Non-toxic | Non-toxic | Non-toxic | Non-toxic | Toxic | Non-toxic | 53% | 22% | 5.89 | 3.83 | 115 | 20.7 | 24 | 4.51 | Activity (Trypanosoma cruzi [24]): Active; Activity (Trypanosoma cruzi [25]): Active; Activity (Trypanosoma cruzi [26]): Active; inhibition (Trypanosoma cruzi [22]): 98%; inhibition (Trypanosoma cruzi [27]): 70%; Activity (Trypanosoma cruzi [28]): Active; Activity (Trypanosoma cruzi [14]): Active; inhibition (INH) (Trypanosoma cruzi [29]): 7%; Activity [23]: 23.4 U/mg
Cl.Cn1nc2cc1CNCCNCCNCc1cc(n(C)n1)CNCCNCCNC2 | 5.06 | 5.19 | 80% | 42% | 64% | Non-toxic | Non-toxic | Toxic | Non-toxic | Non-toxic | Non-toxic | Non-toxic | 39% | 15% | 5.89 | 3.75 | 137 | 20.3 | 27.5 | 5.38 | Activity (Trypanosoma cruzi [24]): Active; Activity (Trypanosoma cruzi [30]): Active; Activity (Trypanosoma cruzi [31]): Active; inhibition (Trypanosoma cruzi [22]): 98%; inhibition (Trypanosoma cruzi [27]): 70%; inhibition (Trypanosoma cruzi [32]): 75%; Activity (Trypanosoma cruzi [28]): Active; Activity (Trypanosoma cruzi [14]): Active; inhibition (INH) (Trypanosoma cruzi [29]): 70%; inhibition (INH) (Trypanosoma cruzi [33]): 58%; Ratio IC50 [34]: 23; Activity [23]: 23.4 U/mg
